Experimental findings from ChEMBL document CHEMBL1129647, “Targeting delavirdine/atevirdine resistant HIV-1: identification of (alkylamino)piperidine-containing bis(heteroaryl)piperazines as broad spectrum HIV-1 reverse transcriptase inhibitors” (J Med Chem, 1996) are described below.

A short description of data set [1]: Bioavailability at an iv dose of 16 mg/Kg and po dose of 35 mg/Kg. The following applies: rat, in vivo, read-out: Bioavailabiility. In kind it is ADME, organism-based. An outline of the steps: (§1)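 Male Sprague-Dawley rats, fasted, dosed iv and po in a crossover design with a 1 week washout between treatments (N = 3). Compound was given as a solution in propylene glycol/water (80/20, v/v) acidified with a molar excess of methanesulfonic acid. Values are the iv clearance and the absolute oral bioavailability.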

Data set [2] is described as follows: Clearance at an iv dose of 16 mg/Kg and po dose of 35 mg/Kg. The following applies: rat, in vivo. The format is ADME, organism-based. An outline of the steps:
as §1

For data set [3], the target named is Human immunodeficiency virus type 1 reverse transcriptase (Human immunodeficiency virus 1, UniProt Q72547, Y181C).
For data set [4], the target named is Human immunodeficiency virus type 1 reverse transcriptase (Human immunodeficiency virus 1, UniProt Q72547).
Data set [5] can be described thus: Clearance at an iv dose of 14 mg/Kg and po dose of 15 mg/Kg. The format is ADME, organism-based. Conditions: rat, in vivo. The method, boiled down:
as §1

Data set [6] in a line: Bioavailability at an iv dose of 14 mg/Kg and po dose of 15 mg/Kg. The format is ADME, organism-based. The following applies: rat, in vivo, read-out: Bioavailabiility. An outline of the steps:
as §1

For data set [7], the system named is Rattus norvegicus. As to the kind of experiment: Bioavailability at an iv dose of 14 mg/Kg and po dose of 28 mg/Kg. The following applies: in vivo. In kind it is ADME, organism-based. An outline of the steps:
as §1

For `CNC(=O)Nc1ccc2[nH]c(C(=O)N3CCC(N(C)c4ncccc4NC(C)C)CC3)cc2c1`, in data set [1], the bioavailability is 12.3%. The compound also registered a clearance in data set [2] of 42 mL/min/kg. For the same compound, the values for the IC50 in data set [3] and in data set [4] were 1600 nM and 180 nM, respectively.

The compound `CC(C)Nc1cccnc1N1CCN(C(=O)c2cc3cc(NS(C)(=O)=O)ccc3[nH]2)CC1.CS(=O)(=O)O` [DELAVIRDINE MESYLATE] showed a clearance in data set [5] of 13.6 mL/min/kg. For the same compound, in data set [6], the bioavailability was determined as 64%. The Bioavailabiility in data set [7] was 169%.

A word on the IC50: it is the midpoint of a concentration-inhibition curve. Read a high IC50 as a need for much substance.
